Results: ChEMBL document CHEMBL1641579, “Synthesis and biological evaluation of 7-substituted-1-(3-bromophenylamino)isoquinoline-4-carbonitriles as inhibitors of myosin light chain kinase and epidermal growth factor receptor” (Bioorg Med Chem, 2011)

Legend:
[1] = biological target: Homeodomain-interacting protein kinase 2 (Homo sapiens) (UniProt Q9H2X6); test: Inhibition of HIPK2 assessed as residual activity at 10 uM
Outline: (§1)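 Kinase panel screen run as a radioactive activity assay at single compound concentration. Score reported as percent activity remaining relative to DMSO controls (100%).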

[2] = biological target: T1, MAP/microtubule affinity-regulating kinase 4 (Homo sapiens) (UniProt Q96L34); test: Inhibition of MARK4 assessed as residual activity at 10 uM; outline: as §1
T1 sequence (whole entry): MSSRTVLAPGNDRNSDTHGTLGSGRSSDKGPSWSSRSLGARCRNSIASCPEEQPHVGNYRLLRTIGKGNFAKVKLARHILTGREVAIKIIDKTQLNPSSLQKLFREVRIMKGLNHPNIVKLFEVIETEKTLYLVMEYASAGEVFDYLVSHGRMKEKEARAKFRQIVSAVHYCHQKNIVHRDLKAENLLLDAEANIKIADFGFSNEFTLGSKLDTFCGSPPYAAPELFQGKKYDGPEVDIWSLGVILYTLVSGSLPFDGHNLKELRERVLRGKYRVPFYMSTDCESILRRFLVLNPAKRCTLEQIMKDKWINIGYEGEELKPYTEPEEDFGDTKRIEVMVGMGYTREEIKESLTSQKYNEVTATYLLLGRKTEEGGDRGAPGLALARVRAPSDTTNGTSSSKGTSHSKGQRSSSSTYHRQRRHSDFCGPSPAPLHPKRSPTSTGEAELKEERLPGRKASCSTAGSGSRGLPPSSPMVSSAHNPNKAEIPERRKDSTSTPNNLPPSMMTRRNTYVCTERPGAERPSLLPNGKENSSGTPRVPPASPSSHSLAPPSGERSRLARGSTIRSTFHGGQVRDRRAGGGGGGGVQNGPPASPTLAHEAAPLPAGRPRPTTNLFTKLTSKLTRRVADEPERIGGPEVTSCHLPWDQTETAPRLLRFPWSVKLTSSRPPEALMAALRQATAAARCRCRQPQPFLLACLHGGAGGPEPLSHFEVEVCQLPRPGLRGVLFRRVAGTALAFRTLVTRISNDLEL

[3] = biological target: Insulin-like growth factor 1 receptor (Homo sapiens) (UniProt P08069); test: Inhibition of IGF1R assessed as residual activity at 10 uM; outline: as §1
[4] = biological target: Serine/threonine-protein kinase 26 (Homo sapiens) (UniProt Q9P289); test: Inhibition of MST4 assessed as residual activity at 10 uM
Outline: (§2)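 Panel screen by radioactive kinase assay at a single inhibitor concentration. Score is the percent activity remaining relative to DMSO controls (100%).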

[5] = biological target: Serine/threonine-protein kinase PAK 6 (Homo sapiens) (UniProt Q9NQU5); test: Inhibition of PAK6 assessed as residual activity at 10 uM; outline: as §2
[6] = biological target: Mitogen-activated protein kinase kinase kinase 11 (Homo sapiens) (UniProt Q16584); test: Inhibition of MLK3 assessed as residual activity at 10 uM; outline: as §2
[7] = biological target: Cyclin-dependent kinase 2/cyclin A (Homo sapiens) (UniProt P24941+P20248+P78396); test: Inhibition of CDK2/CyclinA assessed as residual activity at 10 uM; type: protein-complex assay; outline: as §1
[8] = biological target: Mitogen-activated protein kinase 8 (Homo sapiens) (UniProt P45983); test: Inhibition of JNK1 assessed as residual activity at 10 uM; outline: as §1
[9] = biological target: T2, Inhibitor of nuclear factor kappa-B kinase subunit epsilon (Homo sapiens) (UniProt Q14164); test: Inhibition of IKKepsilon assessed as residual activity at 10 uM; outline: as §1
T2 sequence (whole entry): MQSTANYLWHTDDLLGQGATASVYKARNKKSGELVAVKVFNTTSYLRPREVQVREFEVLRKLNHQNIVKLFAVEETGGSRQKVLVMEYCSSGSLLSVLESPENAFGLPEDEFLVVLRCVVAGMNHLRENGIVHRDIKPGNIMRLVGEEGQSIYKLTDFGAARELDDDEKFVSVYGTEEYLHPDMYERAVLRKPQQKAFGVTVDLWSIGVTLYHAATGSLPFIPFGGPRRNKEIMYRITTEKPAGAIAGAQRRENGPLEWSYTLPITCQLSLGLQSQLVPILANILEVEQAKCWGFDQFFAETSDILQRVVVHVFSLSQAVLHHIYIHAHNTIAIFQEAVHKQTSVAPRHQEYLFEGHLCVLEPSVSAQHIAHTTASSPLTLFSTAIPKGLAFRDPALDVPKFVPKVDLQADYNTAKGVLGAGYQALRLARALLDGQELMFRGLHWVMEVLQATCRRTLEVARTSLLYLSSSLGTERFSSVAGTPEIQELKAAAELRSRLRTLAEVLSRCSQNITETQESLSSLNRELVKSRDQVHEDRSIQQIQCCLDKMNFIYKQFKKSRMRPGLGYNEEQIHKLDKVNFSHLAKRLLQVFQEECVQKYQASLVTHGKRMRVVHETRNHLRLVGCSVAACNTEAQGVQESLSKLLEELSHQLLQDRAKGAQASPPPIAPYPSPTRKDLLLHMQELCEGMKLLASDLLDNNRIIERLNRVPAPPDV

[10] = biological target: T3, Serine/threonine-protein kinase Nek2 (Homo sapiens) (UniProt P51955); test: Inhibition of NEK2A assessed as residual activity at 10 uM; outline: as §2
T3 sequence (whole entry): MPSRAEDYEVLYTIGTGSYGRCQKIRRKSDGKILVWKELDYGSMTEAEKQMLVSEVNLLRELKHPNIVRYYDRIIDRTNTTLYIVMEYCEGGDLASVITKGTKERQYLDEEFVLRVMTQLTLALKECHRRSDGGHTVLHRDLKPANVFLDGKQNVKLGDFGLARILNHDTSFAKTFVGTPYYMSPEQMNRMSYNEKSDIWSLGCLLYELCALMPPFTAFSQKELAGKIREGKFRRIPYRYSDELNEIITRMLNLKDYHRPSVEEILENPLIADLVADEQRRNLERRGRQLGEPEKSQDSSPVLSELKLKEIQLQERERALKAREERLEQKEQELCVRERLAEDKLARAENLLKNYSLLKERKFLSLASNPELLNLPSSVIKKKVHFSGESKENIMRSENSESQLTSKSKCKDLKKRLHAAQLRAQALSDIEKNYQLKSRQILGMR

[11] = biological target: Rho-associated protein kinase 2 (Homo sapiens) (UniProt O75116); test: Inhibition of ROCK2 assessed as residual activity at 10 uM; outline: as §2
[12] = biological target: Serine/threonine-protein kinase Nek6 (Homo sapiens) (UniProt Q9HC98); test: Inhibition of NEK6 assessed as residual activity at 10 uM; outline: as §2
[13] = biological target: Serine/threonine-protein kinase PLK1 (Homo sapiens) (UniProt P53350); test: Inhibition of PLK1 assessed as residual activity at 10 uM; outline: as §2

Sequence of Cyclin-dependent kinase 2/cyclin A (Homo sapiens) (P20248 whole entry, looked up, other chains not shown): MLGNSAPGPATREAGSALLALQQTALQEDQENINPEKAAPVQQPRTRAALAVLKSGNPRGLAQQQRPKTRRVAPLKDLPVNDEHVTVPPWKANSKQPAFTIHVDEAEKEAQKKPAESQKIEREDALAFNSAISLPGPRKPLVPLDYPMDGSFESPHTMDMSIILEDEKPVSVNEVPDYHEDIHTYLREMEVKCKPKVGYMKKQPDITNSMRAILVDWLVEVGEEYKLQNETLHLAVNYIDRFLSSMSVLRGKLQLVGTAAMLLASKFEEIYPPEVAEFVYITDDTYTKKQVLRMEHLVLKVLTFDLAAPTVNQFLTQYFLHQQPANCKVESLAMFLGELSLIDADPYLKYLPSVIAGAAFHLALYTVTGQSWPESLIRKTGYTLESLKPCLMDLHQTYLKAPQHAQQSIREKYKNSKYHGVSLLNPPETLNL
Sequence of Cyclin-dependent kinase 2/cyclin A (Homo sapiens) (P78396 whole entry, looked up, other chains not shown): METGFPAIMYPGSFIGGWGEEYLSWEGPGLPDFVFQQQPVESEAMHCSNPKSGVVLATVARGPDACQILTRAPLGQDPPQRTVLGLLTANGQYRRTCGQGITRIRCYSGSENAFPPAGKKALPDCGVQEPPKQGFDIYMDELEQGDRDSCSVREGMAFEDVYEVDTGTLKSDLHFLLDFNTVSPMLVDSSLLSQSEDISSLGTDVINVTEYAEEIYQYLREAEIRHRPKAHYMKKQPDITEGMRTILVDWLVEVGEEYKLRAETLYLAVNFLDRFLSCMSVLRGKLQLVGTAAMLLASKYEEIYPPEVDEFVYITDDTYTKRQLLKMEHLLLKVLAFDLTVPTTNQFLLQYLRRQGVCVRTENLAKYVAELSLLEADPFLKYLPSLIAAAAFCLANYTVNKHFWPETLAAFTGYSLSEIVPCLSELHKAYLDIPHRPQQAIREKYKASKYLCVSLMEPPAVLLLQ
Sequence of Serine/threonine-protein kinase 26 (Homo sapiens) (Q9P289 2-416 limits assumed): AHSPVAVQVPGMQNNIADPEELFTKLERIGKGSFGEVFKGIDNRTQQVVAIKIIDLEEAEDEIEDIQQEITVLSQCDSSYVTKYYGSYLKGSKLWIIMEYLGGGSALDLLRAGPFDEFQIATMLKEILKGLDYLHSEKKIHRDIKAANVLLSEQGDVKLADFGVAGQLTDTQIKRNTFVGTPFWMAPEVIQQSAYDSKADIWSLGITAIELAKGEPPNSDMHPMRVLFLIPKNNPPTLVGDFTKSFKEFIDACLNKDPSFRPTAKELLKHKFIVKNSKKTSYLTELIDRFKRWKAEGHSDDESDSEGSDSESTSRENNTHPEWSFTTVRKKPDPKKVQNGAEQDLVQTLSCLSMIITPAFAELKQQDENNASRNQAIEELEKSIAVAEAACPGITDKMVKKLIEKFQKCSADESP
Sequence of Rho-associated protein kinase 2 (Homo sapiens) (O75116 whole entry, looked up): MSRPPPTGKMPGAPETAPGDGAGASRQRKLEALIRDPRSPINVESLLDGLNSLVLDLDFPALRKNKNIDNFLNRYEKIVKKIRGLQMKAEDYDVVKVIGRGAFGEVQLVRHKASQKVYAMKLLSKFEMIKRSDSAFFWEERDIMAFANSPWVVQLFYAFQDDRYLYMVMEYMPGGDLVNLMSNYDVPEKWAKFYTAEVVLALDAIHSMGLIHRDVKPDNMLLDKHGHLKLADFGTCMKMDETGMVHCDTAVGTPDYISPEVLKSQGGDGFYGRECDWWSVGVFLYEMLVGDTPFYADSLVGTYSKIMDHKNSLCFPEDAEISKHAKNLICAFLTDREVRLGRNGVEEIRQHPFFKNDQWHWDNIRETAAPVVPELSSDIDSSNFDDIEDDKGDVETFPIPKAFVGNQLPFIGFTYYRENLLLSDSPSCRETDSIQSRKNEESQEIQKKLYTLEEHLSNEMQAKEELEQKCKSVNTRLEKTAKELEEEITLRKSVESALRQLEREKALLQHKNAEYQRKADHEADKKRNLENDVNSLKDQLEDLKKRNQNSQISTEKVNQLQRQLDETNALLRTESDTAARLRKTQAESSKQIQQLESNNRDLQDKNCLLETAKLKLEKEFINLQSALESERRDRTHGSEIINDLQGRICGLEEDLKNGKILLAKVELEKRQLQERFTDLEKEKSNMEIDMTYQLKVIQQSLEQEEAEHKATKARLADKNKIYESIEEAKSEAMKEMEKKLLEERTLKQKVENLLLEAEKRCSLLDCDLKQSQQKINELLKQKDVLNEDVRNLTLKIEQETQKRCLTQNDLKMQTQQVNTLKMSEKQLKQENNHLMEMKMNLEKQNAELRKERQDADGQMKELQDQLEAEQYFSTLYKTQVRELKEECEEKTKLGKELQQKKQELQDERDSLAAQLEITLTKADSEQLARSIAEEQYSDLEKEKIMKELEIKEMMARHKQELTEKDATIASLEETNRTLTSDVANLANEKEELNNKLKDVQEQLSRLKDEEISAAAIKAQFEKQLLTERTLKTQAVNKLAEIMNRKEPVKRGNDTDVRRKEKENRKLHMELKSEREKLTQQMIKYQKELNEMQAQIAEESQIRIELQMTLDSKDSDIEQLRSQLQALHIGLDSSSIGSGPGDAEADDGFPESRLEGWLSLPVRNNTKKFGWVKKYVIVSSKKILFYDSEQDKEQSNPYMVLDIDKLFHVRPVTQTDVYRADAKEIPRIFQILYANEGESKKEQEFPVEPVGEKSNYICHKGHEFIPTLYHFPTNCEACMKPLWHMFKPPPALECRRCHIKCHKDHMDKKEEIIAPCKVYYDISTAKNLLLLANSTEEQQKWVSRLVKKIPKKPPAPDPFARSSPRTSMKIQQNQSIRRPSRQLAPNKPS
Sequence of Mitogen-activated protein kinase kinase kinase 11 (Homo sapiens) (Q16584 whole entry, looked up): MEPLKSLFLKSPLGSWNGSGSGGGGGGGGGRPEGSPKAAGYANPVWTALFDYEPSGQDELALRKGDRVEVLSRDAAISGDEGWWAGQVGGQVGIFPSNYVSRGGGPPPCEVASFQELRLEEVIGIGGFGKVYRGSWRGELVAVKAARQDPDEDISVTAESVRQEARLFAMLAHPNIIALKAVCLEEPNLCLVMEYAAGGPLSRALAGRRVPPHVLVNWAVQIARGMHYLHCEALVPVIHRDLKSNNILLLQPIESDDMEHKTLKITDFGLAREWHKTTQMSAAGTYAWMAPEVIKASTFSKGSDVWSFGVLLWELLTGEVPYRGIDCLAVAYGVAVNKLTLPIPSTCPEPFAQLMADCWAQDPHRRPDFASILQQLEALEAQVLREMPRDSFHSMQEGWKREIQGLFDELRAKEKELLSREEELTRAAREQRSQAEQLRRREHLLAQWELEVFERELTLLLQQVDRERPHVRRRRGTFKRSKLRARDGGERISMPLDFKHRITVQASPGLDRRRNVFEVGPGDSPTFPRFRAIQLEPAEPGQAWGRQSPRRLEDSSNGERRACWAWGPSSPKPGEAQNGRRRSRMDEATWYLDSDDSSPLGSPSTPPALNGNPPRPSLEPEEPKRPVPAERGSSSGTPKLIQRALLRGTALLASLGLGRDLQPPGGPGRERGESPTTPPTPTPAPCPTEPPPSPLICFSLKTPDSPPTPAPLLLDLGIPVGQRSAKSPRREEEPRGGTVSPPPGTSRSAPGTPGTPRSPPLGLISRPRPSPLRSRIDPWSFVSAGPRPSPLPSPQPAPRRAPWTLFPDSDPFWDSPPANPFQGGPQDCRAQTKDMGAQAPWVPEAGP
Sequence of Homeodomain-interacting protein kinase 2 (Homo sapiens) (Q9H2X6 whole entry, looked up): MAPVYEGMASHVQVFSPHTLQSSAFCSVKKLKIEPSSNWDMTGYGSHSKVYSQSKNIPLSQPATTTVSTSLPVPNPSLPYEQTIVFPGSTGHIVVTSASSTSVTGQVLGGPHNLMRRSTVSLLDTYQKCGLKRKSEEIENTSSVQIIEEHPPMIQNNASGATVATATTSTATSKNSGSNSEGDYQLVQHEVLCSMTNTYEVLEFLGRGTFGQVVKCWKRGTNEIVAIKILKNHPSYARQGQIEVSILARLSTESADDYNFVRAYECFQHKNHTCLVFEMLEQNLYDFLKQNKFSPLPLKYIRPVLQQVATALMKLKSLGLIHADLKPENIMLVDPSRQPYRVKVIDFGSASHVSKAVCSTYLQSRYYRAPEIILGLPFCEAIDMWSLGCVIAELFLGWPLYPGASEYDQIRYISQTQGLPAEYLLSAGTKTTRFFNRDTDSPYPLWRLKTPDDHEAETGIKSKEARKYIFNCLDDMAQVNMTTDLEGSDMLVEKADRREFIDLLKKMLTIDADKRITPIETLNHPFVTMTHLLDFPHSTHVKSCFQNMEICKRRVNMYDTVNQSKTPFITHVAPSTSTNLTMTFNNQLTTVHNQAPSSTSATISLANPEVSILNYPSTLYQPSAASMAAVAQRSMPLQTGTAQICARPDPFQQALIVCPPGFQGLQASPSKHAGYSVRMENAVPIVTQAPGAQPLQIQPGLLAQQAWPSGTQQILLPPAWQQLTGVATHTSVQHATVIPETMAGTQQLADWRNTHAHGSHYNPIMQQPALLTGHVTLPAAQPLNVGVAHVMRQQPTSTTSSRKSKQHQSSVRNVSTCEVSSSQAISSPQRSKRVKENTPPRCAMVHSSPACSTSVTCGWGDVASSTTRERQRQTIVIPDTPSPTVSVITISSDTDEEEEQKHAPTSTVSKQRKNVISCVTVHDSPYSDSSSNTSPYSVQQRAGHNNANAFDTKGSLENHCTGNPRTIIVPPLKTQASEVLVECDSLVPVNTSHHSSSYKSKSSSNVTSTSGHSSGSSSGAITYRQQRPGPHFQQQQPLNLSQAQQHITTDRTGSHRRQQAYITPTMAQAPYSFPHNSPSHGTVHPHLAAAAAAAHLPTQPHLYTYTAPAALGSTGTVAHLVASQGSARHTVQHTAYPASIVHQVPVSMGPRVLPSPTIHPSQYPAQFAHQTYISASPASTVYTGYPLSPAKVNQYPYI
Sequence of Serine/threonine-protein kinase Nek6 (Homo sapiens) (Q9HC98 whole entry): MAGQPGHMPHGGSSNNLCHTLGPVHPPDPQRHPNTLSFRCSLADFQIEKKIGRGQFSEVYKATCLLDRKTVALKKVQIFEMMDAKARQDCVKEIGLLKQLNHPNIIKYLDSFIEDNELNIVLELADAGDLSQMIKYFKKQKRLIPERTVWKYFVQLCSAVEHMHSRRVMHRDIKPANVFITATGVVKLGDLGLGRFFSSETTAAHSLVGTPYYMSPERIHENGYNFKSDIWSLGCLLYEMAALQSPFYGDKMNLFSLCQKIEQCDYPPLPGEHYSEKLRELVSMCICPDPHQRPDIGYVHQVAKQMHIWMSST

Row | Compound | Activity [1] [%] | Activity [2] [%] | Activity [3] [%] | Activity [4] [%] | Activity [5] [%] | Activity [6] [%] | Activity [7] [%] | Activity [8] [%] | Activity [9] [%] | Activity [10] [%] | Activity [11] [%] | Activity [12] [%] | Activity [13] [%]
1 | CN1CCN(CCC(=O)Nc2ccc3c(C#N)cnc(Nc4cccc(Br)c4)c3c2)CC1 | 88 | 100 | 65 | 92 | 87 | 87 | 100 | 99 | 91 | 100 | 100 | 100 | 86
2 | CN(C)C/C=C/C(=O)Nc1ccc2c(C#N)cnc(Nc3cccc(Br)c3)c2c1 | 95 | 82 | 73 | 81 | 100 | 86 | 97 | 91 | 80 | 98 | 100 | 81 | 84
3 | CN(C)CCCC(=O)Nc1ccc2c(C#N)cnc(Nc3cccc(Br)c3)c2c1 | 93 | 100 | 59 | 99 | 100 | 100 | 100 | 97 | 100 | 100 | 100 | 100 | 69
